# Assay results reported in PubChem BioAssay AID504382 (The Scripps Research Institute Molecular Screening Center, 2011).
# The whole screen tested about 2,500 compounds, of which about 460 (18%) were called active.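 How the source made its calls: active means mean activation above a cutoff of low control average plus 3 SD from the earlier screen (cut at about 12% in these data); inactive means the rest.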 Only a sample is shown.
# Assay: IANBD-channel fluorescence artefacts in buffer – biochemical, artefact control for cardiac RTF calcium sensitizer project, confirmation (AID 504382)
# Conditions: IANBD fluorescence interference counterscreen, EC20 Ca2+, at 7.2 µM, hits give high values, scaled: EC20 calcium 0, EC100 calcium 100
# How it was run: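 Medium: MOPS buffer, 190 mM, with KCl, MgCl2, EGTA, NTA, DTT, pH 7.20; Dosing: one dose of 7.2 µM, 0.7% DMSO; Probe or stimulus: calcium at EC20 level, 0.472 mM final; Incubation: 15 min, 25 °C; Evaluation: compound fluorescence interference relative to control well signal range; Signal: fluorescence, 480/540 nm.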
row,Compound,fluorescence artifact activation
1,O=C(c1c[nH]c(C(=O)C(Cl)(Cl)Cl)c1)c1c(F)cccc1F,1460% (active)
2,CCOC(=O)N1CCN(C(=S)Nc2ccccc2C)CC1,7.89% (inactive)
3,O=C(N/N=C/c1sc2ccccc2c1O)c1ccccc1,9.97% (inactive)
4,O=C(N/N=C/c1ccc2c(c1)OCO2)/C(=C/c1ccc2c(c1)OCO2)NC(=O)c1ccccc1,0.46% (inactive)
5,CCc1ccc2c(c1)C(NC(C)=O)C(=O)N2CC (stereo unspecified),-0.03% (inactive)
6,C/C(O)=c1/ccc2cccc3nc(C)nc1c23,13.3% (active)
7,O=C(Cn1cnc2c(cnn2-c2ccccc2)c1=O)Nc1ccc(S(=O)(=O)N2CCOCC2)cc1,7.41% (inactive)
8,CCOc1ccc(C2C(C#N)=C(N)SC(N)=C2C#N)c(OCC)c1,0.05% (inactive)
9,CCN(CC)C(=O)c1ccc(/C=C/c2c[nH]c3ccccc23)[n+](C)c1,0.26% (inactive)
10,COc1c(O)cccc1-c1nnn(CCC(=O)OCC(=O)c2ccccc2)n1,10.9% (inactive)
11,C/C(N)=C(/C#N)C(=O)CSc1n[nH]c(-c2cccs2)n1,0.14% (inactive)
12,Cc1cccc(NC2=Nc3ccccc3N3C2=Nc2c(c(C)nn2-c2ccccc2)C3c2ccc(O)c(O)c2)c1 (stereo unspecified),96.4% (active)
13,O=C(Nc1ccc(N2CCN(C(=O)c3ccco3)CC2)cc1)c1ccc(F)cc1,0.11% (inactive)
14,COc1ccc(-c2nc(/C=C3\C(C)=Nc4ccccc43)c(O)o2)cc1,1.03% (inactive)
15,COC(=O)c1ccc2c(c1)NC1=C(C(=O)CC(C)(C)C1)C(c1ccncc1)N2 (stereo unspecified),0.26% (inactive)
16,COc1cc(NC(=O)CSc2nc3ccccc3n2-c2ccccc2)c(C)cc1[N+](=O)[O-],0.03% (inactive)
17,CNc1ccc2c3c(cccc13)C(=O)N(C)C2=O,40.8% (active)
18,Cc1c(O)ccc(/C(Cc2ccc3ccccc3n2)=N\N)c1O,-0.02% (inactive)
19,COc1ccc(NC(=O)CS(=O)(=O)c2cccc(Cl)c2)cc1,0.13% (inactive)
20,O=C(CSCc1ccco1)NC1CCCC1,5.75% (inactive)
21,CC(=O)N1C(=O)C(=C2C=C(C)OC(C)=C2)c2ccccc21,21.3% (active)
22,CCCS(=O)(=O)N1CCC(C(=O)NCCCN2CCC(Cc3ccccc3)CC2)CC1,0.05% (inactive)
23,CCn1c(SCC(=O)NNC(=O)c2ccco2)nnc1-c1ccco1,-0.04% (inactive)
24,CC1CCN(c2ccc3c(c2)S(=O)(=O)c2cccc(C(=O)NCc4cccc(F)c4)c2C3=O)CC1,0.09% (inactive)
25,N#C/C(=C\N1CCN(Cc2ccc3c(c2)OCO3)CC1)c1nc2ccccc2s1,7.04% (inactive)
26,C[C@H](CO)N1C[C@H](C)[C@@H](CN(C)Cc2ccc(Oc3ccccc3)cc2)Oc2c(NC(=O)C3CC3)cccc2C1=O,20.1% (active)
